Results on one molecule are retold here after ChEMBL document CHEMBL1159071, “Discovery of 4-(5-methyloxazolo[4,5-b]pyridin-2-yl)-1,4-diazabicyclo[3.2.2]nonane (CP-810,123), a novel alpha 7 nicotinic acetylcholine receptor agonist for the treatment of cognitive disorders in schizophrenia: synthesis, SAR development, and in vivo efficacy in cognition models” (J Med Chem, 2010).

Calls of active or inactive are those of the source. The calls are words filed in the database; no cut-off is given here.

Data set [1] can be described thus: Agonist activity at human alpha7 nAChR/mouse 5HT3 chimeric receptor expressed in SH-EP1 cells assessed as increase in intracellular calcium level relative to 100 uM nicotine. Type of data set: functional. The procedure, abridged:
(§1)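 α7-5HT3 chimera stably in SH-EP1 cells grown to confluence; loaded with Calcium Green 1 AM (2 μM final) 60 min at 37 °C. Compound added directly; calcium rise read by FLIPR (excitation 488 nm, emission >525 nm).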
In general terms: Calcium flux is commonly read through the fluorescence of an indicator in the cells.

For data set [2], the system named is Rattus norvegicus. Kind of data set: Cognitive enhancement in Sprague-Dawley rat assessed as improvement of scopolamine-impaired performance at 0.32 mg/kg, sc administered 30 mins before scopolamine challenge by novel object recognition assay. Type of data set: functional, organism-based. Also on record: dose 0.32 mg/kg. The procedure, abridged: (§2)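 Rats habituated to the arena 3 min on day 1. Next day, 10-15 per group dosed sc with vehicle or compound, then 30 min later vehicle or (-)-scopolamine 0.2 mg/kg sc. After 30 min more, two identical objects shown 3 min; 2.5 h later one novel and one familiar object for 3 min. Exploration time per object, mean ± SEM.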

Data set [3] has as its target Neuronal acetylcholine receptor subunit alpha-7 (Rattus norvegicus, UniProt Q05941). The data set can be described thus: Displacement of [125I]BTX from rat alpha7 nicotinic acetylcholine receptor expressed in GH4C1 cells. In kind it is cell-based, GH4-C1. Put shortly:
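GH4C1 membranes (20 mM HEPES, 118 mM NaCl, 4.5 mM KCl, 2.5 mM CaCl2, 1.2 mM MgSO4, pH 7.5) incubated 2 h at 37 °C with [125I]α-bungarotoxin 0.4 nM final. Nonspecific binding with 1 μM methyllycaconitine; filtration onto PEI-treated GF/B filters. Ki = IC50/(1+[L]/KD); six-point curves in triplicate; geometric mean with 95% CI.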
On the technique in general: In a radioligand displacement assay an active substance lowers the binding of a labelled ligand.

The nature of data set [4]: Agonist activity at human alpha7 nAChR/mouse 5HT3 chimeric receptor expressed in SH-EP1 cells assessed as increase in intracellular calcium level. In kind it is functional, cell-based. The procedure, abridged: as §1
A further data set relates to CHO. The data set can be described thus: Toxicity in CHO cells assessed as induction of DNA fragments by in vitro micronucleus assay. Type of data set: cell-based, Cricetulus griseus. To be noted: chinese hamster.
Data set [5] deals with Neuronal acetylcholine receptor subunit alpha-7 (Homo sapiens, UniProt P36544). The data set can be described thus: Displacement of [125I]BTX from human alpha7 nicotinic acetylcholine receptor expressed in IMR32 cells. Type of data set: cell-based, IMR-32. The procedure, abridged: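 Human α7 nAChR in IMR-32 cells, [125I]BTX radioligand. Six-point concentration-response curve, run in triplicate and averaged.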
Chain of Neuronal acetylcholine receptor subunit alpha-7 (Homo sapiens, UniProt P36544) (P36544 whole entry): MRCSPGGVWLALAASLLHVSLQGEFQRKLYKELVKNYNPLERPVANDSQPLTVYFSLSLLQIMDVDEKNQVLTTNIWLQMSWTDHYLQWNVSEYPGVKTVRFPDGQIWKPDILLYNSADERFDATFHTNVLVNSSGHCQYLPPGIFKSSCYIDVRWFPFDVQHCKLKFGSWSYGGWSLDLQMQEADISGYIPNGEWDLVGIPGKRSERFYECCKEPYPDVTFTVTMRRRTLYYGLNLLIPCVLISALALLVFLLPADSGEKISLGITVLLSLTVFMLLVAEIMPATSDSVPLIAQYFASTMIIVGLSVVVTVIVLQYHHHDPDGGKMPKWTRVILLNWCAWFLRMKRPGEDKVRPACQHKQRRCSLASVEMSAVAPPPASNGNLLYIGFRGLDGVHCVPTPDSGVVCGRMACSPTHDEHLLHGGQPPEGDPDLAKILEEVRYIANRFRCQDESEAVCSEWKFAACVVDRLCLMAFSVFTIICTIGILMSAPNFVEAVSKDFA

Data set [6] concerns the target Neuronal acetylcholine receptor; alpha4/beta2 (Rattus norvegicus, UniProt P09483+P12390). Kind of data set: Displacement of [3H]nicotine from alpha4beta2 nAChR in rat brain homogenate. In kind it is tissue-based. The procedure, abridged: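 Rat brain homogenate membranes; [3H]nicotine used as radioligand. Ki taken as the average of a six-point dose-response curve run in triplicate.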

Data set [7] in a line: Lipophilicity, log D at pH 7.4. In kind it is physicochemical. Conditions: buffer.
A short description of data set [8]: Aqueous solubility of the compound. Type of data set: physicochemical. Conditions: buffer.
A short description of data set [9]: Half life in human liver microsomes. Type of data set: ADME, Microsome. The procedure, abridged:
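Stability in human liver microsomes.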
For orientation: Microsomes from liver hold many membrane-bound enzymes, among them those of drug oxidation.

The target of data set [10] is T1, Muscarinic acetylcholine receptor M1 (Homo sapiens, UniProt P11229).
T1 sequence (P11229 whole entry): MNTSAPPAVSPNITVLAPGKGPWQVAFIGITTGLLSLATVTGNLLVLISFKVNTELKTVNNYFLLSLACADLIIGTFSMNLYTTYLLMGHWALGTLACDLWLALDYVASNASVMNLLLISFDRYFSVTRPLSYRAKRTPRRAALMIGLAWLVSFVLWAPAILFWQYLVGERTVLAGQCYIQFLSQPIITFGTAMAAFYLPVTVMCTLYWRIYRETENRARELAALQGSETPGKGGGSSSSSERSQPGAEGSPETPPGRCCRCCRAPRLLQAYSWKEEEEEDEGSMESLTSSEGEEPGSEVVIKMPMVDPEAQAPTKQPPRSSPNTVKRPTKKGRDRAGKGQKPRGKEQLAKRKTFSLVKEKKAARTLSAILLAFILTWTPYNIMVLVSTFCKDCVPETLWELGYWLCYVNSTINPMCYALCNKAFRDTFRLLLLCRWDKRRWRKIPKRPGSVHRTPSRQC
The data set can be described thus: Inhibition of muscarinic M1 receptor.

In data set [11] the target is Muscarinic acetylcholine receptor M3 (Homo sapiens, UniProt P20309). Kind of data set: Inhibition of muscarinic M3 receptor.
Chain of Muscarinic acetylcholine receptor M3 (P20309 whole entry): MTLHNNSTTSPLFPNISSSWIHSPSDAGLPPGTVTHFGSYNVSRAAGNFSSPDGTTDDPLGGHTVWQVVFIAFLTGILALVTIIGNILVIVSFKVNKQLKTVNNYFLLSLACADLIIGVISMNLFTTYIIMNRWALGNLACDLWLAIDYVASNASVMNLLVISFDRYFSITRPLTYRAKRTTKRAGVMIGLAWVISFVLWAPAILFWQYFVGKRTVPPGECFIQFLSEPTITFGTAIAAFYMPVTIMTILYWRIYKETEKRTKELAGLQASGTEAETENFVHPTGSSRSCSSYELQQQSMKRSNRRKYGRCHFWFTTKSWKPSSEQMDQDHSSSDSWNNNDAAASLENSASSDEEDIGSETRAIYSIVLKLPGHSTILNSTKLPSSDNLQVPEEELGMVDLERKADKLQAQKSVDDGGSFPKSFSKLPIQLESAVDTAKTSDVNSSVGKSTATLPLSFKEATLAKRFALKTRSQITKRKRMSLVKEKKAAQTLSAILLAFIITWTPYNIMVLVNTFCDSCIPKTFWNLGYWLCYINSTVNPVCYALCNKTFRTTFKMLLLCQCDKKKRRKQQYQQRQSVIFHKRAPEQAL
In data set [12] the target is T2, Muscarinic acetylcholine receptor M4 (Homo sapiens, UniProt P08173).
T2 sequence (P08173 whole entry): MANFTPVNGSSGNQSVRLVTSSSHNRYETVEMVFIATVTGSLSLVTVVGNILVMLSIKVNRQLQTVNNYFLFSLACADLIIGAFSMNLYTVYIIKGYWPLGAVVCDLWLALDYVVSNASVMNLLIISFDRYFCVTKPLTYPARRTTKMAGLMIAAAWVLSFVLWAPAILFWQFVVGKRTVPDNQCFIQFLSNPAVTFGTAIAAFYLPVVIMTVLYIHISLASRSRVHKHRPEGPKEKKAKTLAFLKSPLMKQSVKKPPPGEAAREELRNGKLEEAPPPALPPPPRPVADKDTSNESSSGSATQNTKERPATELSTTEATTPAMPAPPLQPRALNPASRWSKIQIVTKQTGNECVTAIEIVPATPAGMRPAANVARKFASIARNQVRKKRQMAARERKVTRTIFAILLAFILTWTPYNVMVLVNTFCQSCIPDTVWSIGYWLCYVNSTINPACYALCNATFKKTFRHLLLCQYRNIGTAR
The data set can be described thus: Inhibition of muscarinic M4 receptor.

Data set [13] addresses Neuronal acetylcholine receptor subunit alpha-7 (Rattus norvegicus) (UniProt Q05941). The data set can be described thus: Ex vivo receptor binding at alpha7 nicotinic acetylcholine receptor in rat hippocampal brain after 30 mins by [125I]alpha-bungarotoxin binding assay. Conditions: Hippocampus. Type of data set: tissue-based. The procedure, abridged:
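Rats dosed sc with compound or vehicle, 3 per dose group; hippocampus taken 30 min later and homogenized in HEPES buffer pH 7.5. Homogenate incubated 2 h at 37 °C with 0.4 nM [125I]α-bungarotoxin. Nonspecific binding with 1 μM methyllycaconitine; filtration onto GF/B. Occupancy-versus-dose ED50 derived.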

The subject of data set [14] is Rattus norvegicus. Kind of data set: Cognitive enhancement in Sprague-Dawley rat assessed as reversal of amphetamine-induced auditory sensory gating deficit at 1 mg/kg, sc. Type of data set: functional, organism-based. The arrangement: dose 1 mg/kg. Put shortly: (§3)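 Male Sprague-Dawley rats (250-300 g) under chloral hydrate (400 mg/kg ip), femoral vein cannulated. CA3 hippocampal field potential recorded; auditory-evoked responses averaged over 50 stimulus pairs at 10 s interstimulus interval. Gating disrupted by d-amphetamine 1 mg/kg iv; compound sc. Read-out is reversal of the amphetamine deficit; PBS vehicle; two-tailed paired t-test.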

For data set [15], the system named is Rattus norvegicus. The data set can be described thus: Cognitive enhancement in Sprague-Dawley rat assessed as reversal of amphetamine-induced auditory sensory gating deficit at 0.03 mg/kg, sc. The arrangement: dose 0.03 mg/kg. In kind it is functional, organism-based. The procedure, abridged:
as §3

Data set [16] deals with Rattus norvegicus. The data set can be described thus: Cognitive enhancement in Sprague-Dawley rat assessed as reversal of amphetamine-induced auditory sensory gating deficit at 0.1 mg/kg, sc. Type of data set: functional, organism-based. The arrangement: dose 0.1 mg/kg. The procedure, abridged: as §3
Data set [17] relates to Rattus norvegicus. Kind of data set: Cognitive enhancement in sc dosed Sprague-Dawley rat assessed as reversal of amphetamine-induced auditory sensory gating deficits. Type of data set: functional. To be noted: read-out: MED. Put shortly: as §3
Data set [18] relates to Rattus norvegicus. The data set can be described thus: Cognitive enhancement in Sprague-Dawley rat assessed as augmentation of amphetamine-induced hippocampal theta oscillation at 1 mg/kg, sc. Type of data set: functional, organism-based. Also on record: dose 1 mg/kg. To be noted: Hippocampus.
The test system of data set [19] is Rattus norvegicus. Kind of data set: Cognitive enhancement in Sprague-Dawley rat assessed as improvement of scopolamine-impaired performance at 1 mg/kg, sc administered 30 mins before scopolamine challenge by novel object recognition assay. In kind it is functional, organism-based. Also on record: dose 1 mg/kg. Put shortly:
as §2

Chain of Neuronal acetylcholine receptor; alpha4/beta2 (P09483 whole entry): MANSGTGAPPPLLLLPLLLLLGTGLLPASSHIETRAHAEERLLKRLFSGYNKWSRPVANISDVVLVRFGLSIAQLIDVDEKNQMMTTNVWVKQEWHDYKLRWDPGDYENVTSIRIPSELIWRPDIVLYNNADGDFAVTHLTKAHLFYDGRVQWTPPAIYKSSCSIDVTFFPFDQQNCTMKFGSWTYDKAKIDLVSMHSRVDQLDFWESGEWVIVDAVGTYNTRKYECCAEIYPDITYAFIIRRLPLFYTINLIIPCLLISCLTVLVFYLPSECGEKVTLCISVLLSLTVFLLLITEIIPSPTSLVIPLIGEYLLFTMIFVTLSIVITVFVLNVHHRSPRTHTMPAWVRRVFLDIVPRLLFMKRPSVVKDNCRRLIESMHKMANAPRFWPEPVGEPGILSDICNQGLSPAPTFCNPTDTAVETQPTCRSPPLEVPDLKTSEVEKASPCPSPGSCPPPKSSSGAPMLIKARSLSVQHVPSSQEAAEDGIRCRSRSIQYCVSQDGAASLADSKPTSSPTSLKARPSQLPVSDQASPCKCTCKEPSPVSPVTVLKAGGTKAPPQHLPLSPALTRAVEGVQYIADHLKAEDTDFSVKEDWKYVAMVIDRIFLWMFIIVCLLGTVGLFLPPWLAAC
Chain of Neuronal acetylcholine receptor; alpha4/beta2 (P12390 whole entry): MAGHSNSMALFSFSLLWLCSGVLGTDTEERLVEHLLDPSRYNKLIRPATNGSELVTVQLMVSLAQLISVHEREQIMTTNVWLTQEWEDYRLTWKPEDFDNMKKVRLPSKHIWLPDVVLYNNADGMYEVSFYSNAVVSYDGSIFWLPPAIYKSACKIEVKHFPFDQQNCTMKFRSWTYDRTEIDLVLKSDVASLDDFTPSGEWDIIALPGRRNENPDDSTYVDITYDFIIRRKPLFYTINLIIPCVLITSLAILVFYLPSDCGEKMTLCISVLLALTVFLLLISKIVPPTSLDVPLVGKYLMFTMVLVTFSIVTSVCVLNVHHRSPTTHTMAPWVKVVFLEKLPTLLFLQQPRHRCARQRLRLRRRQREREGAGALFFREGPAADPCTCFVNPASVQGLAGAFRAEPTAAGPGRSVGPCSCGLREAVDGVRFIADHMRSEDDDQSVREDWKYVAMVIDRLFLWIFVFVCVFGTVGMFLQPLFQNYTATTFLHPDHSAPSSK
Chain of Neuronal acetylcholine receptor subunit alpha-7 (Rattus norvegicus, UniProt Q05941) (Q05941 whole entry): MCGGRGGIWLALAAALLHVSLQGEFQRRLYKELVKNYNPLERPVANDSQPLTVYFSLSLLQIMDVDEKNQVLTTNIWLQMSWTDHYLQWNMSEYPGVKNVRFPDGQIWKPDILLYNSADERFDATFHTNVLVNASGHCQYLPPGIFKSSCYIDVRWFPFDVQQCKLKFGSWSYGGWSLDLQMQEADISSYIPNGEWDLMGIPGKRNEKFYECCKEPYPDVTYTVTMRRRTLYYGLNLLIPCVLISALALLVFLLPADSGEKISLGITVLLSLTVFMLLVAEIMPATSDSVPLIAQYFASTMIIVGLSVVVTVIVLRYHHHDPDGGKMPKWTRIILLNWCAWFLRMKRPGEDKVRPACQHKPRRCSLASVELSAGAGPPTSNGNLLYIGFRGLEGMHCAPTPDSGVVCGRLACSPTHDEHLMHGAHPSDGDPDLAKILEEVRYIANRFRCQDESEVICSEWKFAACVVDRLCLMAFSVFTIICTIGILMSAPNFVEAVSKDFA
Chain of Neuronal acetylcholine receptor subunit alpha-7 (Rattus norvegicus) (Q05941 whole entry): as above

Turning to `Cc1ccc2oc(N3CCN4CCC3CC4)nc2n1`, the Efficacy in [1] is given as 46%. The outcome in the data set on Rattus norvegicus [2], in the data set on Rattus norvegicus [14], with Rattus norvegicus [15], with Rattus norvegicus [16], with Rattus norvegicus [18] and with Rattus norvegicus [19] was Active. Besides, the inhibitory constant (Ki) (as a rule, a measure of affinity in units of concentration, obtained from inhibition or displacement) in [3] was 0.0135 µM; in [5], 0.0164 µM; in data set [6], 1.35 µM; in data set [10] it was 14 µM; in data set [11] it was 8.3 µM; in [12] it was 3 µM. The EC50 (commonly the concentration that produces a half-maximal response) in data set [4] is 0.244 µM. The Activity result with CHO is listed as “Non-toxic”. For the same molecule, in data set [7], the logD (commonly lipophilicity at a set pH, counting ionised and neutral species) amounted to 0.36. For the same molecule, the solubility – broadly, the dissolved amount per volume that the medium holds – in data set [8] was above 2400 µg/mL. Also, the half-life (as a rule, the time in which the quantity being followed falls by half) in data set [9] was above 2 h. Besides, in data set [13], the 50% effect level (ED50) was put at a dose of 0.34 mg/kg. Further, in the data set on Rattus norvegicus [17], the minimal effective dose stood at 0.3 mg/kg.
